Active and inactive are the calls of the source. No cut-off for these calls is given here.
What was measured:
MCF7 [1] = assay: Induction of autophagy in human MCF7 cells assessed as increase in Bcl2L11 mRNA expression at 2.5 uM after 24 hrs by RT-PCR analysis; type: functional, cell-based
Summary of the method: (§1)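 MCF7 cells given 2.5 µM or DMSO for 24 h. Total RNA extracted with TRIzol and reverse-transcribed, then SYBR Green qPCR across 34 autophagy-regulatory genes (95 °C 10 min; 40 cycles of 95 °C 15 s and 60 °C 1 min). Relative expression by 2^-ΔΔCt against housekeeping genes and DMSO control, shown as log2. Two independent experiments.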

MCF7 [2] = assay: Induction of autophagy in human MCF7 cells expressing GFP-LC3 assessed as distinct puncta pattern at 2.5 uM after 24 hrs by live-cell confocal microscopic analysis; type: functional, cell-based
Summary of the method: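 MCF7 cells (~1 × 10^6) at 70% confluency on glass-bottom dishes were transiently transfected with GFP-LC3 (Lipofectamine 3000). 24 h later they received 2.5 µM compound or DMSO for another 24 h. Nuclei were stained with Hoechst 33342 and lysosomes with LysoTracker Red DND-99, then imaged by live-cell confocal microscopy. LC3 puncta were counted in at least 10 cells from 3 fields. Two independent experiments.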

MDA-MB-231 [3] = assay: Induction of apoptosis in human MDA-MB-231 cells at 2.5 uM after 24 hrs by annexin V-FITC/Propidium iodide staining based flow cytometric analysis relative to tanshinone-1; type: functional
MCF7 [4] = assay: Induction of autophagy in human MCF7 cells assessed as increase in CHOP mRNA expression at 2.5 uM after 24 hrs by RT-PCR analysis; type: functional, cell-based
MDA-MB-231 [5] = assay: Induction of apoptosis in human MDA-MB-231 cells assessed as morphological changes at 2.5 uM after up to 24 hrs by phase contrast microscopic method; type: functional, cell-based; details: time hrs <=24
Summary of the method: (§2)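 ~5 × 10^4 cells in 6-well plates, either DMSO control or 2.5 µM. Morphology imaged at 0, 6, 12 and 24 h.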

MCF7 (Homo sapiens) = assay: Induction of apoptosis in human MCF7 cells assessed as increase in cell death at 2.5 uM after 24 hrs by EtBr/AO staining based fluorescence microscopic method relative to tanshinone-2A
MDA-MB-231 [6] = assay: Induction of apoptosis in human MDA-MB-231 cells assessed as reduction in number of cells at 2.5 uM by phase contrast microscopic method; type: functional, cell-based; details: time 6-24 hrs, TDE = time-dependent effect; summary of the method: as §2
MCF7 [7] = assay: Induction of autophagy in human MCF7 cells assessed as increase in LC3-2 conversion level after 24 hrs by Western blot analysis; type: functional, cell-based; details: dose 1.25-5 µM
Summary of the method: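 MCF7 cells exposed for 24 h to 0, 1.25, 2.5 or 5 µM. Western blot with GAPDH as loading control. LC3-II/I ratio obtained by densitometry. At least two independent experiments.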

MCF7 [8] = assay: Induction of autophagy in human MCF7 cells assessed as increase in DDIT3 mRNA expression at 2.5 uM after 24 hrs by PCR microarray analysis; type: functional, cell-based
Summary of the method: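 MCF7 cells given 2.5 µM or DMSO for 24 h. cDNA run on an Unfolded Protein Response RT2 Profiler PCR array. Changes computed by 2^-ΔΔCt (log2) against control, normalised to the mean of ACTB, B2M, GAPDH, HPRT1 and RPLPO.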

MCF7 [9] = assay: Induction of apoptosis in human MCF7cells assessed as reduction in number of cells at 2.5 uM by phase contrast microscopic method; type: functional, cell-based; details: time 6-24 hrs, TDE = time-dependent effect; summary of the method: as §2
MDA-MB-231 [10] = assay: Cytotoxicity against human MDA-MB-231 cells assessed as reduction in cell viability after 24 hrs by MTT assay; type: functional, cell-based; details: MDA-MB-231, 24 h
Summary of the method: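 Cells seeded ~5 × 10^3 per well in 96-well plates, exposed to 0–40 µM for 24 h. MTT added at 0.5 mg/ml for 3 h, formazan dissolved in DMSO, absorbance read at 540 nm. IC50 taken from plotted curves. Duplicate wells, two independent repeats. MCF7 grown in DMEM, MDA-MB-231 in RPMI, both with 10% FBS at 37 °C and 5% CO2.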

MCF7 [11] = assay: Induction of autophagy in human MCF7 cells assessed as increase in ATG16L2 mRNA expression at 2.5 uM after 24 hrs by RT-PCR analysis; type: functional, cell-based; summary of the method: as §1
MCF7 [12] = assay: Induction of apoptotic in human MCF7 cells assessed as increase in Bim protein expression at 2.5 uM after 24 hrs by Western blot analysis; type: functional, cell-based
Summary of the method: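 MCF7 or MDA-MB-231 cells given 2.5 µM or DMSO for 24 h, then lysed in RIPA buffer. Immunoblots probed overnight at 4 °C, followed by infrared-labelled secondary antibody for 1 h at 37 °C. Bands imaged and quantified densitometrically, with GAPDH as loading control. Representative of two independent experiments.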

MCF7 [13] = assay: Induction of autophagy in human MCF7 cells assessed as increase in GABARAP mRNA expression at 2.5 uM after 24 hrs by RT-PCR analysis; type: functional, cell-based; summary of the method: as §1
MCF7 [14] = assay: Induction of apoptosis in human MCF7 cells assessed as increase in cleaved-PARP protein expression at 2.5 uM after 24 hrs in presence of chloroquine by Western blot analysis; type: functional, cell-based
Summary of the method: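 MCF7 cells given 2.5 µM alone or combined with 50 µM chloroquine for 24 h. Western blot for cleaved PARP, p62 and LC3, with GAPDH as loading control. LC3-II/I ratio by densitometry. At least two independent experiments.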

MCF7 [15] = assay: Induction of autophagy in human MCF7 cells assessed as increase in p62 degradation at 2.5 uM after 24 hrs in presence of chloroquine by Western blot analysis; type: functional, cell-based
Summary of the method: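 MCF7 cells were given 2.5 µM compound alone or combined with 50 µM chloroquine, with DMSO control, for 24 h. Lysates were immunoblotted for p62 and LC3, with GAPDH as loading control. Band intensities were quantified by infrared imaging. At least two independent experiments.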

MCF7 [16] = assay: Induction of autophagy in human MCF7 cells assessed as increase in LC3-2 to LC3-1 protein ratio at 2.5 uM after 24 hrs by Western blot analysis; type: functional, cell-based
Summary of the method: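 MCF7 cells (~5 × 10^6) left untreated (DMSO control) or exposed to 2.5 µM compound for 24 h. Lysed in RIPA buffer, probed overnight at 4 °C, then given infrared-tagged secondary antibodies for 1 h at 37 °C and imaged by infrared scanning. LC3-II/I ratio and p62 taken by densitometry with GAPDH as loading control. Two independent experiments.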

MCF7 [17] = assay: Induction of apoptosis in human MCF7 cells at 2.5 uM after 24 hrs by annexin V-FITC/Propidium iodide staining based flow cytometric analysis relative to tanshinone-2A; type: functional
MCF7 [18] = assay: Induction of autophagy in human MCF7 cells assessed as LC3-2 to LC3-1 protein ratio at 2.5 uM after 24 hrs in presence of chloroquine by Western blot analysis (reference value: 0.52 to 0.65)

| Structure (SMILES) | Activity (MCF7 [1]) | Activity (MCF7 [2]) | fold change (FC) (MDA-MB-231 [3]) | Activity (MCF7 [4]) | Activity (MDA-MB-231 [5]) | fold change (FC) (MCF7 (Homo sapiens)) | Activity (MDA-MB-231 [6]) | Activity (MCF7 [7]) | Activity (MCF7 [8]) | Activity (MCF7 [9]) | IC50 (MDA-MB-231 [10]) [nM] | Activity (MCF7 [11]) | Activity (MCF7 [12]) | Activity (MCF7 [13]) | Activity (MCF7 [14]) | Activity (MCF7 [15]) | Activity (MCF7 [16]) | fold change (FC) (MCF7 [17]) | Ratio (MCF7 [18]) |
| --- | --- | --- | --- | --- | --- | --- | --- | --- | --- | --- | --- | --- | --- | --- | --- | --- | --- | --- | --- |
| O=C1C(=O)c2ccsc2-c2ccccc21 | Active | Active | >=2 | Active | Active | 2 | Tde | Dose-dependent effect | Active | Tde | 2600 | Active | Active | Active | inactive | inactive | Active | >=2 | 0.92 |
| O=C1C(=O)c2sccc2-c2ccccc21 | Active | Active | >=2 | Active | Active | 2 | Tde | Dose-dependent effect | Active | Tde | 2960 | Active | Active | Active | inactive | inactive | Active | >=2 | 1.1 |

Reference: ChEMBL document CHEMBL4732262, “Identification of two novel thiophene analogues as inducers of autophagy mediated cell death in breast cancer cells” (Bioorg Med Chem, 2021)
